Values belong to the compound of their own block, whether it stands above or below them. Activity calls are given as the source filed them. The rule behind the calls is not given here.
Columns and labels:
[1] = Oral bioavailability in Sprague-Dawley rat at 10 mg/kg; format: ADME, organism-based; conditions: in vivo
[2] = Genotoxicity in micronucleus
CYP3A4 = CYP3A4 (Homo sapiens, UniProt P08684); assay: Induction of CYP3A4 relative to control; format: ADME; conditions: human
Salmonella typhimurium = assay: Genotoxicity against Salmonella typhimurium by AMES test; format: toxicity, organism-based; conditions: salmonella enterica subsp. enterica serovar typhimurium
[3] = Drug metabolism in human liver microsomes; format: ADME, Microsome; conditions: read-out: Drug metabolism
[4] = Drug metabolism in rat liver microsomes; format: ADME, Microsome; conditions: read-out: Drug metabolism
[5] = Solubility of the compound; format: physicochemical
[6] = Lipophilicity, log D of the compound; format: physicochemical; conditions: octanol/water
[7] = molecular target: Voltage-gated inwardly rectifying potassium channel KCNH2 (Homo sapiens, UniProt Q12809); assay: Inhibition of human ERG
Neprilysin = Neprilysin (Homo sapiens, UniProt P08473); assay: Inhibition of human recombinant NEP using Mca-RPPGFSAFK(Dnp)-OH as substrate incubated for 15 mins prior to substrate addition measured after 20 to 30 mins by fluorimetric analysis
Outline: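 Recombinant human NEP and inhibitor preincubated 15 min at room temperature in reaction buffer, then substrate added. Fluorescence read after 20-30 min at room temperature. % inhibition and IC50 calculated against internal high and low controls.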

Rattus norvegicus [8] = assay: Cardioprotective activity against ventricular ischemia/reperfusion in Wistar rat assessed as duration of burst-pacing-induced atrial fibrillation at 30 mg/kg, po administered QD after 3 months (reference value: 25.00 18.09 s); format: functional, Cardiac atrium
Mus musculus [9] = assay: Cardioprotective activity against angiotensin 2-induced cardiac hypertrophy in B6.129P2-ApoE/J mouse assessed as left ventricular relaxation time at 100 mg/kg, po administered QD after 4 weeks (reference value: 8.73 0.41 ms); format: functional, Heart left ventricle
Mus musculus [10] = assay: Cardioprotective activity against angiotensin 2-induced cardiac hypertrophy in B6.129P2-ApoE/J mouse assessed as left ventricular end diastolic pressure at 100 mg/kg, po administered QD after 4 weeks (reference value: 15.49 1.95 mmHg); format: functional, Heart left ventricle
Mus musculus [11] = assay: Cardioprotective activity against angiotensin 2-induced cardiac hypertrophy in B6.129P2-ApoE/J mouse assessed as left ventricular end systolic pressure at 100 mg/kg, po administered QD after 4 weeks (reference value: 139.36 9.79 mmHg); format: functional, Heart left ventricle
Mus musculus [12] = assay: Cardioprotective activity against angiotensin 2-induced cardiac hypertrophy in B6.129P2-ApoE/J mouse assessed as ejection fraction at 100 mg/kg, po administered QD after 4 weeks (reference value: 51.14 2.49 %); format: functional, Heart
Mus musculus [13] = assay: Cardioprotective activity against angiotensin 2-induced cardiac hypertrophy in B6.129P2-ApoE/J mouse assessed as heart rate at 100 mg/kg, po administered QD after 4 weeks (reference value: 403.23 7.98 bpm); format: functional
Mus musculus [14] = assay: Cardioprotective activity against angiotensin 2-induced cardiac hypertrophy in B6.129P2-ApoE/J mouse assessed as mean arterial pressure at 100 mg/kg, po administered QD after 4 weeks (reference value: 99.03 6.82 mmHg); format: functional, Heart
Mus musculus [15] = assay: Ratio of left ventricular wet weight to body weight in B6.129P2-ApoE/J mouse at 100 mg/kg, po administered QD after 4 weeks (reference value: 5.99 0.28 mg/g); format: functional
Mus musculus [16] = assay: Cardioprotective activity against angiotensin 2-induced cardiac hypertrophy in B6.129P2-ApoE/J mouse assessed as left ventricular wet weight at 100 mg/kg, po administered QD after 4 weeks (reference value: 182.03 […]); format: functional, Heart left ventricle
Mus musculus [17] = assay: Toxicity in B6.129P2-ApoE/J mouse assessed as body weight at 100 mg/kg, po administered QD after 4 weeks (reference value: 30.48 0.52 g); format: organism-based; design: dose 100 mg/kg, route oral; conditions: in vivo, 672 h
Rattus norvegicus [18] = assay: Antihypertensive activity in Wistar rat assessed as bradykinin-dependent diuresis at 10 mg/kg, iv administered as bolus measured as urine flow rate in presence of HOE140 (reference value: 11.6 uL/min); format: functional
Outline: (§1)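 Anesthetized male Wistar rats prepared with urethane, carotid/jugular cannulae, continuous albumin-saline infusion and ureteral urine collection. Compound given as iv bolus at 10 mg/kg, alone or with HOE140 0.5 mg/kg iv. Urine volume measured over five successive 20 min periods; two-way ANOVA with Bonferroni post-tests, p < 0.05.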

Rattus norvegicus [19] = assay: Antihypertensive activity in Wistar rat assessed as bradykinin-dependent diuresis at 10 mg/kg, iv administered as bolus measured as urine flow rate (reference value: 11.6 uL/min); format: functional; outline: as §1
Rattus norvegicus [20] = assay: Antihypertensive activity in Wistar rat assessed as bradykinin-dependent diuresis at 1 mg/kg, iv administered as bolus measured as urine flow rate (reference value: 11.6 uL/min); format: functional
Rattus norvegicus [21] = assay: Effect on glomerular filtration rate in Wistar rat assessed as change in creatinine excretion at 30 mg/kg, po relative to vehicle-treated control; format: functional, organism-based; design: dose 30 mg/kg
Outline: (§2)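 Male Wistar rats dosed po at 30 mg kg⁻¹ day⁻¹. Urine collected over 6 h before and after treatment. Bradykinin measured by commercial RIA; creatinine excretion also determined. Mean ± SEM, n = 9-10; paired t test.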

Rattus norvegicus [22] = assay: Antihypertensive activity in Wistar rat assessed as increase in bradykinin level in urine at 30 mg/kg, po relative to vehicle-treated control; format: functional; outline: as §2
[23] = AUC (0 to infinity) in Sprague-Dawley rat heart at 10 mg/kg, po; format: ADME, organism-based; design: time infinity, dose 10 mg/kg, route oral
Outline: (§3)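 Male Sprague-Dawley rats; single oral 10 mg/kg in glycofurol 75 (19%)/Cremophor RH40 (6%)/water (75%). Plasma and heart sampled at eight time points over 24 h, three animals per time point, nonserial design. Heart homogenized with water (2 g per 1 g tissue). Concentrations measured by LC-MS/MS with a structurally related internal standard; AUC(0-inf) taken from plasma concentration-time curves.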

[24] = Cmax in Sprague-Dawley rat heart at 10 mg/kg, po; format: ADME, organism-based; design: dose 10 mg/kg, route oral; outline: as §3
[25] = AUC (0 to infinity) in Sprague-Dawley rat plasma at 10 mg/kg, po; format: ADME, organism-based; design: time infinity, dose 10 mg/kg, route oral; outline: as §3
[26] = Cmax in Sprague-Dawley rat plasma at 10 mg/kg, po; format: ADME, organism-based; design: dose 10 mg/kg, route oral; outline: as §3
[27] = molecular target: T1, Lysosomal protective protein (Homo sapiens, UniProt P10619); assay: Inhibition of human recombinant Myc-His10-tagged cathepsin A expressed in baculovirus infected Sf9 cells using BodipyFL labeled bradykinin as substrate incubated for 15 mins prior to substrate addition measured after 15 mins by fluorimetric analysis
T1 sequence (P10619 whole entry): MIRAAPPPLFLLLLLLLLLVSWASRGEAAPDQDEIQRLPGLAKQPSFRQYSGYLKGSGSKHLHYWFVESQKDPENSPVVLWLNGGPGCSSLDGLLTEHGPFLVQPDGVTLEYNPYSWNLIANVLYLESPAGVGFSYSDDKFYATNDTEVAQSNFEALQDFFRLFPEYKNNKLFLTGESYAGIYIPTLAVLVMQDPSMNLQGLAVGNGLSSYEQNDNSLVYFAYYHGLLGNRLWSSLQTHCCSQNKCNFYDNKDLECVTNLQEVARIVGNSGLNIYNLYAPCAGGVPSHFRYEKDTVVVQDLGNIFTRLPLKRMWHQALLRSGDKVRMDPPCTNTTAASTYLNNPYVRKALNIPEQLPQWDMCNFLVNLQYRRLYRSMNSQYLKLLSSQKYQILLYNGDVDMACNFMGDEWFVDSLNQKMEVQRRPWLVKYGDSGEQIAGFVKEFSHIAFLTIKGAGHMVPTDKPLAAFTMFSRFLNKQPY

[28] = molecular target: Cathepsin A (Homo sapiens); assay: Inhibition of cathepsin A

Sequence of Neprilysin (P08473 whole entry): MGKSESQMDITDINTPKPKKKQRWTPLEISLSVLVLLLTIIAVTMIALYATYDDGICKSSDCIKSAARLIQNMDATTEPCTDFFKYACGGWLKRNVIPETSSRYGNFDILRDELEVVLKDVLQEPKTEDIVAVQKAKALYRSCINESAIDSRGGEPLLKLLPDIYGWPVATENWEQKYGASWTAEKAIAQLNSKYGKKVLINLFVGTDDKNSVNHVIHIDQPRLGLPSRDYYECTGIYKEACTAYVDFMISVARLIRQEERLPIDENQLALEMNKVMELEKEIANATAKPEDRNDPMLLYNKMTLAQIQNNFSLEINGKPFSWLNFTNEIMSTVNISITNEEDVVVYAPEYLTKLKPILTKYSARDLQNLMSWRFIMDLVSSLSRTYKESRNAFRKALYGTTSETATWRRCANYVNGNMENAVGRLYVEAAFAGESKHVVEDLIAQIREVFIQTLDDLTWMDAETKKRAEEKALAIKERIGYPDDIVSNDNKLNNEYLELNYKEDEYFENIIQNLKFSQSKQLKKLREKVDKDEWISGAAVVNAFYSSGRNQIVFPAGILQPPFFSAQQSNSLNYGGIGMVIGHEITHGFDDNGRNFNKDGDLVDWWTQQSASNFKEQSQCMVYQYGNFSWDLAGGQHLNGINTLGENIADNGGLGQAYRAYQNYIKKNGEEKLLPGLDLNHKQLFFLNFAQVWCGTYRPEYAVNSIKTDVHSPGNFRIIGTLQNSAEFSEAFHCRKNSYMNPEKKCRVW
Sequence of CYP3A4 (P08684 whole entry): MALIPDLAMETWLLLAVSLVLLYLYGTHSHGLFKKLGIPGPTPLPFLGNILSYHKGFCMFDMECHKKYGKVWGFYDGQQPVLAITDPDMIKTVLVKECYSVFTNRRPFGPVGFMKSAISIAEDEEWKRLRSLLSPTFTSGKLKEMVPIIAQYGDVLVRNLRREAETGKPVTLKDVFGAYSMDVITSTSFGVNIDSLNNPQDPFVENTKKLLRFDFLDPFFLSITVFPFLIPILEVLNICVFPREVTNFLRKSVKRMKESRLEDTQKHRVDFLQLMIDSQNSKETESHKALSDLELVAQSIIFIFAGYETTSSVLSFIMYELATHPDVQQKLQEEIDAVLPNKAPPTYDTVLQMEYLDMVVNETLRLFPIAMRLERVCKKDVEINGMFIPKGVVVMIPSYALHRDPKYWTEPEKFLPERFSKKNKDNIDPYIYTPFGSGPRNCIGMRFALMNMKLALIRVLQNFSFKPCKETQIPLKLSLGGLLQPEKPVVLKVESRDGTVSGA
Sequence of Voltage-gated inwardly rectifying potassium channel KCNH2 (Q12809 whole entry): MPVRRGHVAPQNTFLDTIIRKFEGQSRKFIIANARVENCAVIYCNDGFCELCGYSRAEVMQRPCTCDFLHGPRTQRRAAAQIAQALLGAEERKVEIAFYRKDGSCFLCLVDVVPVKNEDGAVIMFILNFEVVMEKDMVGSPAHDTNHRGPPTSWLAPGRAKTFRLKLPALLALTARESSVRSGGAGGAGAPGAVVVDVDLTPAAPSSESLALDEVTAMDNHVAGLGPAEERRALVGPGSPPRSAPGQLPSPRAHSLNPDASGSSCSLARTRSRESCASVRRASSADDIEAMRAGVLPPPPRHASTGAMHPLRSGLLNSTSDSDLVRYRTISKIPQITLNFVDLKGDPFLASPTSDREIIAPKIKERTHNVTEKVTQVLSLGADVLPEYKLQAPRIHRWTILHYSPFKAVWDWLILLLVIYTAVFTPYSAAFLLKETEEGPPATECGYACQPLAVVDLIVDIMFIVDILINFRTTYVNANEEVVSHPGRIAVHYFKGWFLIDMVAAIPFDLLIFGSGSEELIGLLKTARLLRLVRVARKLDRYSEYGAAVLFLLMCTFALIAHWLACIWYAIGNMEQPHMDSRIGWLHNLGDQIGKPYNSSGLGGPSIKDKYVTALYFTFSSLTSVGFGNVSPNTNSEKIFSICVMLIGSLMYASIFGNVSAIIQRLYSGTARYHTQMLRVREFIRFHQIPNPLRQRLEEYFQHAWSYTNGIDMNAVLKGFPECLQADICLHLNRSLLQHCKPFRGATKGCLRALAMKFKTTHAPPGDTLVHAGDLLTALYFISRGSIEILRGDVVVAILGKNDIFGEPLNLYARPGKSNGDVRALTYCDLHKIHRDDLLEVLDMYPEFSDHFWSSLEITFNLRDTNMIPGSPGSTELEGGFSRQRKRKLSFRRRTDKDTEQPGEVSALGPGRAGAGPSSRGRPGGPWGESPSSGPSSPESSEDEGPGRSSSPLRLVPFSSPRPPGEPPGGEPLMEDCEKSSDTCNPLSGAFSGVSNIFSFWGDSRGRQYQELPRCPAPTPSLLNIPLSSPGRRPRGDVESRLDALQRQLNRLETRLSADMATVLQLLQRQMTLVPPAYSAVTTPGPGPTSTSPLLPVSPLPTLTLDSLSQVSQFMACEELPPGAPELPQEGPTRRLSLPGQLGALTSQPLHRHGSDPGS

bioavailability [1]: < 5% | Emax (CYP3A4): 0% | metabolised [3]: 10% | metabolised [4]: 10% | solubility [5]: > 180 µg/mL | logD [6]: -0.16 | inhibition (Neprilysin): Active
SMILES: Cc1ccccc1[C@H](CC(=O)O)NC(=O)c1cc(=O)n(-c2ccccc2F)[nH]1
Activity [2]: Non-toxic | Activity (Salmonella typhimurium): Non-toxic | IC50 [7]: > 10000 nM

AUC(0-inf) [23]: 16000 ng·h/mL | Cmax [24]: 3720 ng/mL | AUC(0-inf) [25]: 130000 ng·h/mL | Cmax [26]: 22200 ng/mL | Emax (CYP3A4): 9% | IC50 (Neprilysin): 1900 nM | IC50 [27]: 26 nM | IC50 [28]: 26 nM
SMILES: COc1cc(C(=O)N[C@@H](CC(=O)O)c2ccccc2C)nn1-c1ccccc1F
Time (Rattus norvegicus [8]): 0.69 s | Time (Mus musculus [9]): 7.05 ms | Activity (Mus musculus [10]): 8.32 mmHg | Activity (Mus musculus [11]): 129.95 mmHg | Activity (Mus musculus [12]): 57.89% | Activity (Mus musculus [13]): 407.11 bpm | Activity (Mus musculus [14]): 95.88 mmHg | Ratio (Mus musculus [15]): 4.84 mg/g | Activity (Mus musculus [16]): 142.69 mg | Activity (Mus musculus [17]): 29.63 g | Activity (Rattus norvegicus [18]): 15.3 µL/min | Activity (Rattus norvegicus [19]): 18.3 µL/min | Activity (Rattus norvegicus [20]): 14.3 µL/min | Activity (Rattus norvegicus [21]): inactive | fold change (FC) (Rattus norvegicus [22]): 2
